The source made the active and inactive calls. No cut-off for these calls is given here.
Assays:
Cathepsin B [1] = molecular target: T1, Cathepsin B (Homo sapiens, UniProt P07858); assay: Inhibition of human liver cathepsin B assessed as pseudo Michaelis-Menten constant at 10 nM using varying levels of Z-Arg-Arg-AMC as substrate measured every 5 mins for 1 hr by fluorescence assay
[2] = Drug localization in endolysosomal compartment of human HT-29 cells assessed as decrease in co-localization efficiency at 5 uM incubated for 2 hrs and measured over 24 hrs using natEu labelled compound by lysotracker green staining based confocal microscopic analysis relative to control; format: ADME, subcellular; conditions: ht-29, 5 µM
How it was run: (§1)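 HT-29 cells (1.25 × 10^5/well) loaded with natEu conjugate (5 μM), washed, then chased in fresh medium up to 24 h. Lysotracker Green (100 nM) applied 2 h before each read; cells fixed and imaged confocally at 405/488 nm. Per-cell mean fluorescence and Lysotracker co-localization quantified.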

[3] = Ratio of drug uptake in SCID mouse xenograted with human HT-29 cells assessed as tumour retention to drug uptake in spleen of SCID mouse xenografted with human HT-29 cells cotreated with D-lysine at 40 mg/kg measured after 24 hrs using 177Lu labelled compound; format: ADME, organism-based, Tumor/Spleen; conditions: in vivo
[4] = Drug uptake in heart of SCID mouse xenografted with human HT-29 cells pretreated for 1 hr with colchicine at 1 mg/kg, ip followed by 177Lu labelled compound at 0.37 MBq/mouse, iv measured at 24 hrs by gamma counter analysis; format: ADME, organism-based; conditions: in vivo
How it was run: (§2)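 HT-29 flank xenografts in female SCID mice (5 × 10^6 cells in Matrigel, about 80 mm3). Colchicine 1 mg/kg was given i.p. before a tail-vein injection of 10 μCi (0.37 MBq) of purified 177Lu-conjugate. Tissues were taken at 24 h, weighed and gamma-counted as %ID/g; mean ± SD, n = 5.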

Cathepsin B [5] = molecular target: T1, Cathepsin B; assay: Binding affinity to human liver cathepsin B assessed as protein-conjugate adduct formation at 0.74 MBq incubated for 30 mins in presence of DOTA-beta-ala-[N-alpha-Me8, Dmt11, Tle12] NT6-13 using 177Lu labelled compound by SDS-PAGE analysis; conditions: 0.74 M
How it was run: (§3)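 Purified human liver CatB or CatL (3 nM) in 50 mM sodium acetate/1 mM EDTA pH 5.0 incubated 30 min with 177Lu conjugate (500,000 cpm) in Tris/MgCl2/DTT buffer pH 5.5, alone or with E-64 (10 μM) or N1 (20 μM). Mixtures heated 85 °C 2 min, run on 16% tris-glycine gel at 110 V for 90 min, and read by phosphor autoradiography.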

[6] = Drug uptake in pancreas of SCID mouse xenografted with human HT-29 cells using 177Lu labelled compound at 0.37 MBq/mouse, iv co-treated with D-lysine at 40 mg/kg measured at 24 hrs by gamma counter analysis; format: ADME, organism-based; conditions: in vivo
How it was run: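 Female SCID mice bore s.c. HT-29 xenografts (5 × 10^6 cells in Matrigel, about 80 mm3). D-lysine 40 mg/kg was co-injected i.v. with 10 μCi (0.37 MBq) of purified 177Lu-conjugate. Tissues were harvested at 24 h, weighed and gamma-counted, reported as %ID/g; mean ± SD, n = 5.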

Procathepsin L [7] = molecular target: T2, Procathepsin L (Homo sapiens, UniProt P07711); assay: Binding affinity to human liver cathepsin L assessed as protein-conjugate adduct formation at 0.74 MBq incubated for 30 mins in presence of E-64 using 177Lu labelled compound by SDS-PAGE analysis; conditions: 0.74 M; how it was run: as §3
[8] = Ratio of drug uptake in SCID mouse xenograted with human HT-29 cells assessed as tumour retention to drug uptake in lung of SCID mouse xenografted with human HT-29 cells cotreated with D-lysine at 40 mg/kg measured after 24 hrs using 177Lu labelled compound; format: ADME, organism-based, Tumor/Lung; conditions: in vivo
Procathepsin L [9] = molecular target: T2, Procathepsin L; assay: Inhibition of human liver cathepsin L using Z-Phe-Arg-AMC as substrate assessed as second order rate constant measured every 5 mins for 1 hr by fluorescence assay
How it was run: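 Human liver cathepsin L in acetate buffer pH 5.5 (340 mM sodium acetate, 60 mM acetic acid, 1 mM EDTA, 3 mM DTT). Conjugate 1–500 nM; Z-Phe-Arg-AMC 100 μM; 37 °C. […] Biological triplicate.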

[10] = Drug uptake in SCID mouse xenografted with human HT-29 cells assessed as tumour retention pretreated for 1 hr with colchicine at 1 mg/kg, ip followed by 177Lu labelled compound at 0.37 MBq/mouse, iv measured at 24 hrs by gamma counter analysis; format: ADME, organism-based; conditions: in vivo
How it was run: (§4)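 Female SCID mice bearing s.c. flank HT-29 xenografts (5 × 10^6 cells in Matrigel, ~80 mm3). Given 10 μCi (0.37 MBq) 177Lu conjugate i.v. by tail vein; groups sacrificed at 4, 24, 72 h. Tissues weighed and gamma-counted as %ID/g, excretion as %ID; n = 5, mean ± SD. Blocking arms: colchicine 1 mg/kg i.p. beforehand, or D-lysine 40 mg/kg co-injected.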

[11] = Drug distribution in human HT-29 cells assessed as adduct signals at 24 hrs relative to baseline; format: ADME, cell-based; conditions: ht-29, 24 h
How it was run: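 HT-29 cells preloaded 4 h with 177Lu conjugate (0.74 MBq), washed and chased in fresh medium. Lysates taken at 0 and 24 h and run on SDS-PAGE autoradiography; adduct band radioactivity at 24 h expressed relative to the 0 h intensity.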

[12] = Ratio of drug uptake in SCID mouse xenograted with human HT-29 cells assessed as tumour retention to drug uptake in large intestine of SCID mouse xenografted with human HT-29 cells cotreated with D-lysine at 40 mg/kg measured after 24 hrs using 177Lu labelled compound; format: ADME, organism-based, Tumor/Large intestine; conditions: in vivo
How it was run: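 Female SCID mice (5 weeks old) carried subcutaneous flank HT-29 xenografts (5 × 10^6 cells in Matrigel), used at about 80 mm3. They received 10 μCi (0.37 MBq) of purified 177Lu-labelled conjugate i.v. by tail vein, with D-lysine 40 mg/kg co-injected. At 24 h p.i., tissues were excised, weighed and gamma-counted, and %ID/g and tumour-to-tissue ratios were calculated (n = 5).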

[13] = Drug retention in human HT-29 cells assessed as increase in mean fluorescence intensity at 5 uM incubated for 2 hrs and measured at 2 to 4 hrs using natEu labelled compound by lysotracker green staining based confocal microscopic analysis; format: ADME, cell-based; conditions: ht-29, 2 h; how it was run: as §1
[14] = Drug uptake in small intestine of SCID mouse xenografted with human HT-29 cells pretreated for 1 hr with colchicine at 1 mg/kg, ip followed by 177Lu labelled compound at 0.37 MBq/mouse, iv measured at 24 hrs by gamma counter analysis; format: ADME, organism-based; conditions: in vivo; how it was run: as §2
[15] = Drug uptake in SCID mouse xenografted with human HT-29 cells assessed as tumour retention using 177Lu labelled compound at 0.37 MBq/mouse, iv co-treated with D-lysine at 40 mg/kg measured at 24 hrs by gamma counter analysis; format: ADME, organism-based; conditions: in vivo; how it was run: as §4
[16] = Drug uptake in lung of SCID mouse xenografted with human HT-29 cells pretreated for 1 hr with colchicine at 1 mg/kg, ip followed by 177Lu labelled compound at 0.37 MBq/mouse, iv measured at 24 hrs by gamma counter analysis; format: ADME, organism-based; conditions: in vivo; how it was run: as §2
[17] = Drug retention in tumor lysates of mouse xenografted with human HT-29 cells assessed as macromolecule associated radioactivity at 29.6 MBq co-treated with D-lysine measured after 72 hrs using 177Lu labelled compound by gamma counter analysis relative to control; format: ADME, tissue-based, Neoplasm; conditions: in vivo

T2 sequence (P07711 114-333 limits assumed): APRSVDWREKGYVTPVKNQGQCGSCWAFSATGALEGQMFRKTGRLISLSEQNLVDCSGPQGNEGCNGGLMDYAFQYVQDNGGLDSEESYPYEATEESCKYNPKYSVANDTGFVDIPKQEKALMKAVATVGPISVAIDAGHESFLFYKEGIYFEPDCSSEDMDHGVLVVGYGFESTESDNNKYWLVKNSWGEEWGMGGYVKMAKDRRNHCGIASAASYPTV

K (Cathepsin B [1])	Drug uptake [2]	Ratio [3]	Drug uptake [4]	Activity (Cathepsin B [5])	Drug uptake [6]	Activity (Procathepsin L [7])	Ratio [8]	K (Procathepsin L [9])	Drug uptake [10]	Drug uptake [11]	Ratio [12]	Drug uptake [13]	Drug uptake [14]	Drug uptake [15]	Drug uptake [16]	Drug uptake [17]	SMILES
182 µM	20%	–	–	–	–	–	–	–	–	–	–	–	–	–	–	–	Cc1cc(O)cc(C)c1C[C@H](NC(=O)[C@@H]1CCCN1C(=O)[C@H](CCCNC(=N)N)NC(=O)[C@H](CCCNC(=N)N)N(C)C(=O)[C@@H]1CCCN1C(=O)[C@H](CCCCN)NC(=O)[C@@H](CO)NC(=O)[C@@H](CO)NC(=O)[C@@H](CO)NC(=O)[C@H](Cc1cn(CCNC(=O)[C@H](CCCNC(=N)N)NC(=O)[C@H](CC(C)C)NC(=O)CCC(=O)O)nn1)NC(=O)CN1CCN(CC(=O)O)CCN(CC(=O)O)CCN(CC(=O)O)CC1)C(=O)N[C@H](C(=O)N[C@@H](CC(C)C)C(=O)O)C(C)(C)C
–	–	8	0.2 % ID/g	Active	0.14 % ID/g	inactive	15	24000 M⁻¹ s⁻¹	1.7 % ID/g	55%	8	Not Active	2.2 % ID/g	6 % ID/g	3.2 % ID/g	80%	Cc1cc(O)cc(C)c1C[C@H](NC(=O)[C@@H]1CCCN1C(=O)[C@H](CCCNC(=N)N)NC(=O)[C@H](CCCNC(=N)N)N(C)C(=O)[C@@H]1CCCN1C(=O)[C@H](CCCCN)NC(=O)[C@@H](CO)NC(=O)[C@@H](CO)NC(=O)[C@@H](CO)NC(=O)[C@H](Cc1cn(CCNC(=O)[C@H](CCCNC(=N)N)NC(=O)[C@H](CC(C)C)NC(=O)C2OC2C(=O)O)nn1)NC(=O)CN1CCN(CC(=O)O)CCN(CC(=O)O)CCN(CC(=O)O)CC1)C(=O)N[C@H](C(=O)N[C@@H](CC(C)C)C(=O)O)C(C)(C)C (some centres not stated)

From ChEMBL document CHEMBL4350999, “Enhanced tumor retention of NTSR1-targeted agents by employing a hydrophilic cysteine cathepsin inhibitor” (Eur J Med Chem, 2019)
